The record followed here is ChEMBL document CHEMBL3286350, “Aplysinellamides A-C, bromotyrosine-derived metabolites from an Australian Aplysinella sp. marine sponge” (2014).

The source made the active and inactive calls. No cut-off for these calls is given here.

The test system of the first test is CCF-STTG1. As to the kind of experiment: Induction of apolipoprotein E secretion from human CCF-STTG1 cells at 30 uM after 96 hrs by ELISA relative to control. The test is classed as functional. In short, it runs like this:
(§1)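 Human CCF-STTG1 astrocytoma cells were incubated with test compounds at concentrations of up to 40 μM for 96 h, and apolipoprotein E secretion was then measured. The assay was also applied to fractions.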
For orientation: An ELISA detects its analyte on a solid surface through an enzyme-linked reagent.
`CN(C)CCCOc1c(Br)cc(CCN(C)C)cc1Br` [APLYSAMINE]: the “fold change (FC)” value came out at 2.

The next test relates to CCF-STTG1. As to the kind of experiment: Induction of apolipoprotein E secretion from human CCF-STTG1 cells up to 40 uM after 96 hrs by ELISA. The test is classed as functional, cell-based. In short, it runs like this:
as §1
As to `CN(C)CCc1cc(Br)c(O)c(Br)c1`, the outcome was inactive. On to `COc1ccc(CC(C(=O)O)[N+](C)(C)C)cc1Br` (stereo not given), for which the outcome was inactive. For the molecule `CN(C)CCCOc1c(Br)cc(CC[N+](C)(C)O)cc1Br`, the result was inactive. As to `COc1ccc(/C=C/C(=O)NCCCC[C@@H](N)C(=O)O)cc1Br`, the outcome was inactive. Same read-out and setting: the result for `COc1c(Br)cc(C(=O)O)cc1Br` reads “inactive”; that for `CNCCc1cc(Br)c(OCCCN(C)C)c(Br)c1`, “inactive”; that for `COc1c(Br)cc(/C=C/C(=O)NCCCC[C@@H](N)C(=O)O)cc1Br`, “inactive”. The same measure, in the same setting: the result for `COc1ccc(C[C@H](N)C(=O)NCCc2cc(Br)c(OCCCN(C)C)c(Br)c2)cc1Br` reads “inactive”; that for `COc1ccc(/C=C/C(=O)NCCCCC(=O)O)cc1Br`, “inactive”.
